PAFAH2 FP inh: inhibitors of human PAFAH2; Q99487; recombinant PAFAH2, FP-rhodamine activity probe, fluorescence polarization; inhibition, % at 3.39 µM; actives 0.99% (n = 340,000); AID 492956;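 active = inhibition above the mean over all tested compounds plus 3 SD, cut at about 30% in these data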;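 also: inhibitors block probe labeling of enzyme so polarization drops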
RBBP9 inh: blocks human serine hydrolase RBBP9. recombinant RBBP9, FP-Rh probe fluorescence polarization. AID 1515. O75884. actives 0.2% (n = 220,000). inhibition, % at 7.94 µM;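 active = inhibition above the campaign mean of all tested compounds plus 3 SD, cut at about 14% in these data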
Target sequence (O75884 whole entry, looked up): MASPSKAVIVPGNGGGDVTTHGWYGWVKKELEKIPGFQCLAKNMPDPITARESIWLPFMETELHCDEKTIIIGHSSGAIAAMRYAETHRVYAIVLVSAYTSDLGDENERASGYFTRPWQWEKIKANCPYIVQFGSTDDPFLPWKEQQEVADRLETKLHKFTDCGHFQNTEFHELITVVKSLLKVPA
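Measured by: FP readout at 525/598 nm; material: recombinant human RBBP9; also added: Serine-hydrolase probe FP-Rh, 375 nM pre-mixing; medium: Tris buffer pH 8.0, NaCl, Pluronic; replication: one well per compound; doses: one concentration, 7.94 µM nominal, 0.794% DMSO; timing: preincubation 30 min plus labeling 45 min at 25 °C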
PAFAH1B2 inh: PAFAH1B2 (human) inhibition; P68402; recombinant PAFAH1B2, FP-rhodamine activity probe, fluorescence polarization; inhibition, % at 3.39 µM; actives 1.2% (n = 340,000); AID 492953;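 active = inhibition above the mean of all tested compounds plus 3 SD, cut at about 24% in these data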
Target sequence (P68402 whole entry, looked up): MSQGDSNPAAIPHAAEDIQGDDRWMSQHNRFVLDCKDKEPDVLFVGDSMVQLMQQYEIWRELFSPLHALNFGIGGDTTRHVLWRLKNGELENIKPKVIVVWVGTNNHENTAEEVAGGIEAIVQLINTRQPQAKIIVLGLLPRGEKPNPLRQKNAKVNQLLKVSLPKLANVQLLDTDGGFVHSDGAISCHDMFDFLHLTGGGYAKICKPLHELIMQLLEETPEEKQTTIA
PAFAH1B3 inh: inhibitors of human PAFAH1B3 | Q15102 | recombinant PAFAH1B3, FP-rhodamine probe, fluorescence polarization | inhibition, % at 3.39 µM | actives 0.28% (n = 340,000) | AID 492972;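 active = inhibition above the screen-wide average of all tested compounds plus 3 SD, cut at about 25% in these data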
Target sequence (Q15102 whole entry, looked up): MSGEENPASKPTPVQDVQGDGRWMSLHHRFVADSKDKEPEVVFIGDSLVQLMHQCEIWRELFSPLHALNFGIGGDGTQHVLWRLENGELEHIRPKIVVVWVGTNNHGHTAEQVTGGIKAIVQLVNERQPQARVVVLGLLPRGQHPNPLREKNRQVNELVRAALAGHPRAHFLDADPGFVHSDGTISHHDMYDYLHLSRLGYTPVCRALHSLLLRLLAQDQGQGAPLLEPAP
pPAFAH FP inh: pPAFAH (human) enzyme inhibition | AID 463082 | actives 1.5% (n = 330,000) | recombinant pPAFAH, FP-rhodamine probe fluorescence polarization | inhibition, % at 3.39 µM | Q13093;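 active = inhibition above the mean inhibition across the screen plus 3 SD, cut at about 25% in these data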;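 also: inhibitors block binding of the rhodamine activity-based probe so polarization drops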
pPAFAH FP conf: pPAFAH (human) inhibition, confirmed | shares compounds with pPAFAH FP inh | recombinant pPAFAH, FP-Rh probe fluorescence polarization | inhibition, % at 3.39 µM | actives 72% (n = 2,300) | AID 463230;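 active = mean inhibition of the triplicate above the hit cutoff set for the earlier primary screen, cut at about 25% in these data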
Each line names hits and unclear results; the compound was inactive in the other large screens (follow-up assays come after a bar, where shown). Sampled rows, rich in hits. Any-hit rate of the full collection: about 2.7%.

O=C(CCc1ccccc1)NNC(=S)NC(=O)c1ccccc1	pPAFAH FP inh 41 | pPAFAH FP conf inactive
O=C(O)c1cccc(N/N=C/c2cc(Br)cc(Br)c2O)c1	PAFAH2 FP inh 37, pPAFAH FP inh 45 | pPAFAH FP conf 44
CC(=O)Nc1ccc(S(=O)(=O)Nc2nc3ccccc3nc2Nc2ccc(N)cc2)cc1	pPAFAH FP inh 38 | pPAFAH FP conf inactive
COc1ccc(/C=N/Nc2snc(SC)c2C#N)cc1OC	none
Cc1cccc(N=C2NC(=O)c3cc([N+](=O)[O-])ccc32)c1	none
O=c1cc(-c2ccc(O)c(-c3c(O)cc(O)c4c(=O)cc(-c5ccc(O)cc5)oc34)c2)oc2cc(O)cc(O)c12	PAFAH2 FP inh 38, PAFAH1B2 inh 36, PAFAH1B3 inh 54, pPAFAH FP inh 62 | pPAFAH FP conf 71
CCCNc1c(F)c(F)c2c(C)c3ccccc3nc2c1F	pPAFAH FP inh 35 | pPAFAH FP conf inactive
CC(C)=CCc1c2c(c3occ(-c4ccc(O)cc4)c(=O)c3c1O)C=CC(C)(C)O2	none
O=C(NC1CCCC1)c1ccc2nc(-c3ccco3)c(-c3ccco3)nc2c1	PAFAH2 FP inh 38.0, pPAFAH FP inh 67.6 | pPAFAH FP conf 33.6
O=C1CC(=O)N(Cc2ccco2)C(=S)N1	pPAFAH FP inh 41.3 | pPAFAH FP conf inactive
C=CCSc1nc(=O)n2ccccc2n1	none
OC1CC2CCC(C1)N2CCCN1c2ccccc2Sc2ccc(Cl)cc21 (stereo not given)	none (no result: RBBP9 inh, pPAFAH FP inh)
Cc1c(NS(=O)(=O)c2cc(C(=O)NCCN(C)C)ccc2Cl)c(=O)n(-c2ccccc2)n1C	pPAFAH FP inh 51.5 (no result: RBBP9 inh) | pPAFAH FP conf inactive
O=S(=O)(c1ccccc1)N1CCC2(CC1)OCCN2S(=O)(=O)c1cccs1	none (no result: RBBP9 inh, pPAFAH FP inh)
O=C(CCS(=O)(=O)c1ccc(Cl)cc1)NC1CCCC1	none (no result: RBBP9 inh)
Cc1ccc(-c2cc(C(=O)N3CCN(c4ccccc4O)CC3)c3ccccc3n2)o1	pPAFAH FP inh 66 (no result: RBBP9 inh) | pPAFAH FP conf inactive
CCSc1ccc2c(c1)N(CCCN1CCN(C)CC1)c1ccccc1S2	pPAFAH FP inh 37 (no result: RBBP9 inh) | pPAFAH FP conf 42
Cc1cc(Cl)ccc1OCCCC(=O)Nc1cc(S(=O)(=O)N2CCOCC2)ccc1N1CCOCC1	none (no result: RBBP9 inh, pPAFAH FP inh)
O=[N+]([O-])c1ccc(N=Nc2c(Cl)cc(O)cc2Cl)cc1	pPAFAH FP inh 46 | pPAFAH FP conf 39
O=S(=O)(Nc1ccon1)c1ccc(Br)s1	none (no result: RBBP9 inh)
COCCCNC(=O)CCc1ccc(S(=O)(=O)Nc2ccc(C)cc2)cc1	none
C/C(=N\NC(=O)c1cc2ccccc2cc1O)c1cc2ccccc2o1	pPAFAH FP inh 41 | pPAFAH FP conf 34
COCCCN(C(=S)Nc1c(C)cc(C)cc1C)C(C)c1ccccn1 (stereo not given)	none
CCCN(CCC)C(=O)Cn1c2ccccc2c2nc(=O)cc(C)n21	none
CC1=CN2C(=N)/C(=C/c3ccc([N+](=O)[O-])o3)C(=O)N=C2S1	pPAFAH FP inh 44 | pPAFAH FP conf 30
COc1ccccc1C(=O)N/C(=C/c1ccc(Br)cc1)C(=O)NCC(=O)O	none
COc1ccc(/C=N/Nc2nc(-c3cccnc3)nc3ccccc23)cc1OC	none
CSCC[C@H](NC(=O)C1CCN(S(=O)(=O)c2ccccc2)CC1)C(=O)NC1CC1	none (no result: RBBP9 inh)
CN(c1ccccc1)S(=O)(=O)c1cccc(C(=O)NCCc2ccc(O)c(O)c2)c1	pPAFAH FP inh 37 | pPAFAH FP conf 43
N#Cc1c(NC(=O)c2ccccc2Cl)n(Cc2ccccc2)c2nc3ccccc3nc12	PAFAH2 FP inh 64, PAFAH1B2 inh 53, PAFAH1B3 inh 63, pPAFAH FP inh 38 | pPAFAH FP conf 35
Cc1sc2nc(SCC(=O)Nc3ccc(S(N)(=O)=O)cc3)[nH]c(=O)c2c1C	none (no result: RBBP9 inh)
COc1ccccc1/C=C/C=N/n1c(-c2ccco2)n[nH]c1=S	none
Oc1ccc(N=Nc2ccccc2-c2nn[nH]n2)c(O)c1	PAFAH2 FP inh 41, PAFAH1B3 inh 40, pPAFAH FP inh 83 (no result: RBBP9 inh) | pPAFAH FP conf 46
CN(C(=O)c1cc(COc2c(F)cccc2F)on1)C1CCOC1 (stereo not given)	none (no result: RBBP9 inh)
Cc1cc(-c2ccccc2)n(-c2ccc(C(=O)N3CCN(c4ncccn4)CC3)cc2)n1	pPAFAH FP inh 36.0 | pPAFAH FP conf inactive
O=C(c1ccc(NC(=S)Nc2ccc(F)cc2F)cc1)N1CCOCC1	none
COc1ccc(-c2csc(NC(=O)c3ccccc3NS(=O)(=O)c3ccc(F)c(F)c3)n2)cc1	pPAFAH FP inh 50 | pPAFAH FP conf 39
COC(=O)Cc1cc(=O)oc2cc(O)ccc12	none
N#CCCN(CCC#N)C(=O)C1c2ccccc2Oc2ccccc21	pPAFAH FP inh 65.2 (no result: RBBP9 inh) | pPAFAH FP conf inactive
CCc1ccc(OCC(=O)Nc2cc(S(=O)(=O)CC)ccc2O)cc1	none
CCc1cc2c(=O)[nH]c(-c3ccccn3)nc2s1	none
COc1ccccc1-c1cc(C(=O)Nc2sc3c(c2C#N)CCC(C)C3)c2ccccc2n1 (stereo not given)	none
Cc1nn(C(=O)c2ccco2)c(C)c1Sc1ccc(Cl)cc1	none
NCCOc1ccc(C23CC4CC(CC(C4)C2)C3)cc1	none
O=C(NCCCn1ccnc1)C(=O)NCC1OCCCN1S(=O)(=O)c1ccccc1 (stereo not given)	none
O=C(N/N=C/c1ccc(Sc2ccccn2)o1)c1cc2ccccc2cc1O	pPAFAH FP inh 52 | pPAFAH FP conf 56
COc1cccc(NC(=O)CCC2CCN(C(=O)c3sccc3C)CC2)c1	none (no result: RBBP9 inh)
COc1ccc(Cl)cc1NC(=O)CN1CCC(NC(=O)C2CC2)CC1	none (no result: RBBP9 inh)
COc1ccc(Br)cc1/C=N/Nc1cccc(C(=O)O)c1	none
CN(C(=O)COC(=O)C12CC3CC(CC(C3)C1)C2)c1c(N)n(Cc2ccccc2)c(=O)[nH]c1=O	none (no result: RBBP9 inh)
CN(C)/C=C/C(=O)/C=C/c1ccc(Cl)cc1	pPAFAH FP inh 37 | pPAFAH FP conf inactive
O=C1NC(=Nc2ccc(O)cc2)S/C1=C\C=C\c1ccco1	pPAFAH FP inh 53 | pPAFAH FP conf inactive
O=C(O)c1ccc(N/N=C/c2ccc(-c3ccc(Cl)cc3Cl)o2)cc1	pPAFAH FP inh 51 | pPAFAH FP conf 47
OCCN1CCN(CCCN2c3ccccc3Sc3ccc(C(F)(F)F)cc32)CC1	pPAFAH FP inh 40 | pPAFAH FP conf 38
O=c1cc2oc3cc(O)c(O)cc3c(-c3ccccc3[N+](=O)[O-])c-2cc1O	PAFAH2 FP inh 56.8, pPAFAH FP inh 87.6 (no result: RBBP9 inh) | pPAFAH FP conf 83.2

Screening data: PubChem, The Scripps Research Institute Molecular Screening Center
